These results are taken from ChEMBL document CHEMBL1137438, “Small conformationally restricted piperidine N-arylsulfonamides as orally active gamma-secretase inhibitors” (Bioorg Med Chem Lett, 2007).

Series [1] in a line: AUC in rat at 10 mg/kg, po after 0 to 6 hrs. It counts as ADME, organism-based. The arrangement: time < 6 hr, dose 10 mg/kg, route oral. The following applies: plasma.
Series [2] deals with Mus musculus. In words: Plasma A-beta-40 level in Tg CRND8 mouse at 30 mg/kg, sc after 3 hrs. It counts as functional. The following applies: route subcutaneous. In a few lines: (§1)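 Tg CRND8 transgenic mice, acute single dose of 30 mpk, oral or sub-cutaneous. Plasma Aβ40 measured 3 h after dosing and expressed as % reduction.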
Series [3] concerns Mus musculus. In words: Plasma A-beta-40 level in Tg CRND8 mouse at 30 mg/kg, po after 3 hrs. In kind it is functional. Summed up: as §1

SMILES strings stand for the structures.

For orientation: AUC means concentration integrated over time. `CC[C@@H]1CCC[C@H](C2(OC(=O)N3CC4CCC(C3)N4CCO)CC2)N1S(=O)(=O)c1ccc(F)cc1` (mixture of isomers): in series [1], the AUC at 6 h was 1780 ng·h/mL.

In series [1], `CC[C@@H]1CCC[C@H](C2(OC(=O)N3CC4CCC(C3)N4CCO)CC2)N1S(=O)(=O)c1ccc(F)c(F)c1` (mixture of isomers) yielded an AUC at 6 h of 1330 ng·h/mL.

For the molecule `CC[C@@H]1CCC[C@H](C2(OC(=O)N3CC4CCC(C3)N4CCO)CC2)N1S(=O)(=O)c1ccc(Cl)cc1` (mixture of isomers), in series [1], the exposure (AUC) at 6 h came to 939 ng·h/mL. This molecule showed an Activity with Mus musculus [2] of 85%. For the molecule `CC[C@@H]1CCC[C@H](C2(OC(=O)N3CCN(CCO)[C@@H](C)C3)CC2)N1S(=O)(=O)c1ccc(Cl)cc1` (racemic), the AUC at 6 h in series [1] turned out to be 1870 ng·h/mL. In the case of `CC[C@@H]1CCC[C@H](C2(OC(=O)N3CCN(C(C)(C)CO)CC3)CC2)N1S(=O)(=O)c1ccc(Cl)cc1` (racemic), in series [1], the AUC at 6 h is 892 ng·h/mL. The values for the Activity with Mus musculus [2] and in the series with Mus musculus [3] were 91% and 96%, respectively. `CC[C@@H]1CCC[C@H](C2(OC(=O)N3CCN(C(C)(C)CO)CC3)CC2)N1S(=O)(=O)c1ccc(F)cc1` (racemic) yielded an AUC at 6 h in series [1] of 405 ng·h/mL. In the series on Mus musculus [2], this molecule gave an Activity of 59%. `CC[C@@H]1CCC[C@H](C2(OC(=O)N3CCN(CCO)C[C@@H]3C)CC2)N1S(=O)(=O)c1ccc(Cl)cc1` (racemic) yielded an AUC at 6 h in series [1] of 3410 ng·h/mL. Same read-out and setting: in the case of `CC[C@@H]1CCC[C@H](C2(OC(=O)N3CCC(CCO)(OC)CC3)CC2)N1S(=O)(=O)c1ccc(Cl)cc1` (racemic) it was 81 ng·h/mL.

On to `CC[C@@H]1CCC[C@H](C2(OC(=O)N3CCC(N4CCCCC4)CC3)CC2)N1S(=O)(=O)c1cc(F)cc(F)c1` (racemic), for which, in series [1], the AUC at 6 h came out at 296 ng·h/mL.
